From PubChem
OX1R antag-1: antagonists of human orexin 1 receptor (OX1R) | AID 485270, 2010 | Orexin/Hypocretin receptor type 1 (Homo sapiens), O43613 | OX1R-expressing cells, FRET antagonist read-out | inhibition, % at 6.6 µM | 330,000 compounds, 1.8% hits; in the data active = inhibition mostly above about 38%, no sharp cut-off; inactive = mostly below about 40%;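 note: 0% = agonist challenge alone and 100% = reference antagonist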
Target sequence (O43613 whole entry, looked up): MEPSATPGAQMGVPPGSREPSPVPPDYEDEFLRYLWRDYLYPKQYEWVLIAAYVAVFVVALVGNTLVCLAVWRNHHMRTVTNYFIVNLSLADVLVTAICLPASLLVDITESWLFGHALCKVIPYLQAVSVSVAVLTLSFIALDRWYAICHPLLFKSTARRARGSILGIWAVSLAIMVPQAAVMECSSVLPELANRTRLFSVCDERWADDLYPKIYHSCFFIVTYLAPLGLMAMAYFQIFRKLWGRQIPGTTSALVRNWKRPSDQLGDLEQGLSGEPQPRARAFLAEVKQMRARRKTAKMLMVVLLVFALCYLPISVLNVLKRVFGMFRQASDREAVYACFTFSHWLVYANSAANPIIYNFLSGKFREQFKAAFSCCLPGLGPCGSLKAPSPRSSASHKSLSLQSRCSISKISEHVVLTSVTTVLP
CHO-K1 Ca antag: nonselective inhibitor or artifact in parental CHO-K1 cells; ATP-induced calcium, Fluo-8 fluorescence; inhibition, % at 3 µM; 360,000 compounds, 0.6% hits; AID 602250;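 active = inhibition above a per-plate cutoff, the plate's mean sample inhibition plus 3 SD, cut at about 24% in these data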;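 note: 0% = DMSO plus EC80 ATP and 100% = DMSO alone without ATP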
M1 ag parental: counter-screen for M1 agonists: effect in parental CHO-K1 cells; Fluo-8 calcium fluorescence; scaled to maximal ATP response, vehicle zero; activation, % at 3 µM; 360,000 compounds, 0.48% hits; AID 602248, 2012; in the data active = activation above about 15%;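 note: untransfected CHO-K1 host cells lacking M1 receptor as counterscreen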
OX1R antag-2: OX1R (HCRTR1) antagonists, primary screen, fluorescence, CHO/OX1R cells, Fluo-8 calcium, orexin A; Fluo-8 calcium fluorescence; inhibition, % at 5 µM; Orexin/Hypocretin receptor type 1 (Homo sapiens), O43613; 330,000 compounds, 0.43% hits;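 active = inhibition above its plate's threshold, mean inhibition of all tested compounds on the plate plus 3 SD, cut at about 37% in these data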;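 note: 0% = orexin A challenge wells and 100% = SB-334867-A antagonist wells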
CHO parental Ca: ATP-evoked calcium signal inhibitors, parental CHO, primary screen, counter-screen for OX1R antagonist project, cell-based, fluorescence, Fluo-8 calcium dye; inhibition, % at 5.6 µM; 330,000 compounds, 0.63% hits; parental CHO-K1, ATP-induced calcium, Fluo-8 fluorescence;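 active = inhibition above that plate's mean sample inhibition plus 3 SD, cut at about 26% in these data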;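 note: 0% = ATP-challenged DMSO wells and 100% = DMSO wells without ATP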
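material = parental CHO cells | also added = ATP as calcium-mobilizing challenge | dosing = single point at 5.6 µM | detection = intracellular calcium via Fluo-8 no-wash fluorescent dye | read-out = % inhibition | benchmarks = low control ATP plus DMSO, high control DMSO only | repeats = one well per compound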
CHO-K1 Ca PAM: nonselective calcium activators in parental CHO-K1 cells, primary screen, counter-screen for M1 PAM project, cell-based, Fluo-8 calcium fluorescence, full deck, 1536-well | activation, % at 3 µM | 360,000 compounds, 0.02% hits | ATP EC20; 0% at ATP EC20, 100% at ATP max;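 active = activation above the run cutoff, the mean activation of all test compounds plus 3 SD, cut at about 40% in these data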;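 note: peak over basal fluorescence ratio in a 140 s read after ATP addition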
* = called active by the depositor; . = no result given. Sampled rows, rich in hits. Any-hit rate of the full collection: about 2.9%.

SMILES	OX1R antag-1	CHO-K1 Ca antag	M1 ag parental	OX1R antag-2	CHO parental Ca	CHO-K1 Ca PAM
CCn1c2ccccc2c2cc(NC(C)=O)ccc21	32	-13	0	-10	-9	15
O=C(O)c1cccc(N2C(=O)c3cc([N+](=O)[O-])cc4cc([N+](=O)[O-])cc(c34)C2=O)c1	96*	1	0	1	-4	14
Cc1[nH]c2ccccc2c1/C=N/NC(=O)c1cccc(F)c1	13	-6	1	-14	6	8
CCOc1ccc(OCCN2C(=O)NC(Cc3c[nH]c4ccccc34)C2=O)cc1 (centres undefined)	43*	21	1	16	-17	-3
CC(C)Nc1nc(NC(C)C)nc(NS(=O)(=O)c2ccc(N)cc2)n1	5	-7	0	-10	1	2
CCN(C(=O)COC(=O)c1cccnc1SC)C1CCCCC1	57*	-5	0	31	-14	3
CC(=O)Nc1ccc(S(=O)(=O)N(C)CC(=O)OCC(=O)NCc2ccco2)cc1	5	0	1	-16	-2	-5
CCOC(=O)C1CCCN(c2c(C(=O)c3ccccc3)cnc3ccc(OC)cc23)C1 (centres undefined)	10	-16	4	-50	-39	61*
CCC(=O)C1CCCN(C(=O)CCc2nnc(C3(c4ccc(Cl)cc4)CCC3)o2)C1 (centres undefined)	31	-13	2	-21	5	4
COC(=O)C1=C(C)N(Cc2ccccc2)C(=NCc2cccc(Cl)c2)N[C@H]1c1ccccc1	21	1	2	43	9	-3
Cc1ccc(NC(=O)C2(NC(=O)c3ccccn3)CCCCC2)cc1Br	68*	-5	0	-4	-24	22
CC(C(=O)Nc1ccccn1)N1C(=O)c2ccccc2S1(=O)=O (centres undefined)	18	-3	1	-5	16	-11
O=C(Nc1ccccc1)Nc1ccc2snnc2c1	86*	21	14	29	31	5
CC(C)Cn1c(N)c(C(=O)COC(=O)c2ccc(O)cc2)c(=O)n(C)c1=O	18	-6	4	-11	1	6
CC(OC(=O)c1n[nH]c2ccccc12)C(=O)Nc1ccccc1[N+](=O)[O-] (centres undefined)	36*	3	1	12	-25	-2
Cc1ccc(S(=O)(=O)N2CCN(C(=O)c3ccc(Br)o3)CC2)c(C)c1	12	-1	1	-31	-24	-23
CCOc1cc(/C=C/C(=O)OCC(=O)NCC2CCCO2)cc(Cl)c1OC (centres undefined)	11	-15	0	-29	-19	20
Cc1ccc(CNC(=O)c2ccc(NC(=O)CCS(=O)(=O)c3cccs3)cc2)cc1	18	-7	0	-22	98*	6
Cc1ccc2c(CSc3nnc(C4CC4)n3N)cc(=O)oc2c1	21	-4	0	-6	-7	-12
COc1cccc2c(=O)c3ccccc3oc12	62*	-17	1	-9	-7	26
COc1cccc(-c2c(NC(=O)c3ccco3)n(-c3ccc(C)cc3)nc(C)c2=O)c1	14	32*	0	-4	-13	-6
O=C(Nc1ccccc1)Nc1ccc2nnsc2c1	17	25*	18*	24	31	-11
CCN1CCN(c2nc3c(c(=O)[nH]c(=O)n3C)n2Cc2cccc(C)c2)CC1	.	-10	1	.	.	12
Cc1cc(C)c(S(=O)(=O)c2ccc(C(C)(C)C)cc2)c(Cl)n1	11	6	1	2	43*	-7
Nc1nonc1-n1nnc(C(=O)N/N=C/c2ccccc2F)c1CN1CCc2ccccc21	17	-14	0	-8	-10	21
SMILES	OX1R antag-1	CHO-K1 Ca antag	M1 ag parental	OX1R antag-2	CHO parental Ca	CHO-K1 Ca PAM
CC1CCN(c2ccc3c(c2)S(=O)(=O)c2cccc(C(=O)NC[C@@H]4CCCO4)c2C3=O)CC1	41	10	12	-5	-15	-7
O=C1c2ccccc2C(c2nnnn2-c2ccc3c(c2)OCCO3)N1CCCn1ccnc1 (centres undefined)	.	-19	0	.	.	13
CC(C)C[C@@H]1Cc2[nH][nH]c(=O)c2[C@H](c2ccc(Cl)cc2)O1	.	-26	1	.	.	23
Nc1ncnc2c1ncn2[C@@H]1O[C@H](CO)C[C@H]1O	12	24*	-1	-4	-2	-4
O=C(NC1CC1)c1ccc(NC(=O)C2CCCCC2)cc1	.	-7	1	.	.	22
Cc1ccc2c(c1)COc1c3ccc(C(=O)NCCO)cc3nn1-2	61*	-11	0	-13	1	10
Cc1ccc(N)cc1O	38*	-26	1	-11	-5	2
S=C(NCc1ccc(Cl)cc1)Nc1ccncc1	26	31*	21*	15	52*	-19
COc1cccc(C(=O)N(Cc2nc(-c3ccc(C)cc3)no2)C(C)C)c1	27	-18	0	12	-29	7
CN(Cc1cn(Cc2cccc(Cl)c2)nn1)C1CN(Cc2cn(Cc3cccc(Cl)c3)nn2)S(=O)(=O)C1 (centres undefined)	.	-15	4	.	.	14
O=C(COC(=O)/C=C/c1cccc(C(F)(F)F)c1)NCc1cccs1	3	-9	0	8	36*	10
Oc1[nH]c(=S)sc1/C=C1\C(c2ccccc2)=Nc2ccccc21	76*	-6	2	23	18	20
O=Cc1ccccc1-c1cn(CCCOCc2ccccc2)nn1	15	-14	0	2	-1	2
N#Cc1cc(C(=O)c2ccccc2O)cn(-c2nccs2)c1=O	8	25*	72*	40	31	-4
CSc1ccc(CN(C)Cc2cc(=O)oc3c(C)c(C)ccc23)cc1	12	-10	0	-15	53*	4
O=C(CSc1nc2ccc(Nc3nc(N4CCOCC4)nc(N4CCOCC4)n3)cc2s1)Nc1ccccc1F	.	6	1	.	.	-22
CCCC(=O)N1CCC1(C)C(=O)NS(=O)(=O)c1cc(C)ccc1F (centres undefined)	.	-2	1	.	.	11
COc1ccccc1CNC(=O)c1ccc2nc3[nH]c4ccccc4c3nc2c1	47*	-15	2	2	-18	25
Cc1onc(-c2ccccc2)c1NC(=O)Nc1c(-c2ccccc2)noc1C	51*	-1	0	-23	-24	10
CC(=O)Nc1ccc(NC(=O)C(C)OC(=O)CSc2ccc(Br)cc2C)cc1 (centres undefined)	12	6	1	-24	-30	5
Cc1ccc(C(=O)N/C(=C\c2ccc(-c3cccc([N+](=O)[O-])c3)o2)C(=O)NC(C)(C)C)cc1	74*	-1	3	1	-17	22
CSCCC(NC(=O)c1ccccc1Cl)C(=O)Nc1cccc(S(=O)(=O)N2CCCC2)c1 (centres undefined)	14	16	1	-30	-26	0
COc1cccc(C(=O)/C=C/Nc2ccc(S(=O)(=O)Nc3ccc(C(C)=O)cc3)cc2)c1	18	-6	1	18	4	14
